An excerpt weighted towards active compounds, which were near 8.8% of everything screened.
M1 ag = agonists of M1 muscarinic receptor. B-score at 10 µM. CHO-M1 cells, Fluo-4 calcium fluorescence, agonist mode; stronger effect = higher value. 64,000 compounds, 3% hits;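 active = fluorescence rise, raw or as B-score row- and column-corrected plate score, outside the 99.7% band of its plate's samples, either direction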
S1P1 ag-PAM = agonists and agonism potentiators of human S1P1 receptor | P21453 | S1P1 CRE-bla cells, forskolin, beta-lactamase FRET, potentiator mode; S1P1 agonist co-added at EC20, 2 nM; 100% = saturating reference agonist, 0% = basal | activation, % at 9.5 µM | 56,000 compounds, 0.57% hits;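 active = activation above a cutoff set at the mean activation of all tested compounds plus 3 SD, cut at about 54% in these data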;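 also: forskolin at 4 µM as EC80 and the EC20 agonist is SEW2871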
S1P3 ag = agonists of human S1P3 receptor. Q99500. S1P3 NFAT-BLA reporter cells, agonism, FRET ratio; relative to 1 µM S1P, basal subtracted. activation, % at 4.5 µM. 60,000 compounds, 0.1% hits;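 active = activation above the screen-wide mean plus 3 SD, cut at about 4.5% in these data, passing the limit was not always enough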
Target sequence (Q99500 whole entry, looked up): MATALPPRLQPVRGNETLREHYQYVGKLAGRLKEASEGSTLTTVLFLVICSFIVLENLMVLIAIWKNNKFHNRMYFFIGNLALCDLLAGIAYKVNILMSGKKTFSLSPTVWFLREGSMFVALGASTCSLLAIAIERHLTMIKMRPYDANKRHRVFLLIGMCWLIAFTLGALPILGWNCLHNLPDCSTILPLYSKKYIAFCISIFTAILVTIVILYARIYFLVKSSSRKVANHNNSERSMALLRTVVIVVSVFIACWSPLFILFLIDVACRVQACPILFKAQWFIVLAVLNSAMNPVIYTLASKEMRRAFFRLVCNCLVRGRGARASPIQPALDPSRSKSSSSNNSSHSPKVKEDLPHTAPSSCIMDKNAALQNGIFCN
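Assay system: stable CHO line with human S1P3, Gα16, NFAT-BLA reporter; Detection: FRET β-lactamase substrate fluorescence, excitation 405 nm, 460/535 nm emission ratio, background-subtracted; Read-out: percent activation versus median 1 µM S1P response, basal-subtracted, per plate; Incubation: cells plated overnight, compound 4 h 37 °C, substrate 2 h RT.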
RORA act = RORA (human) activation; P35398; activation, % at 10 µM; AID 560; CHO-K1 Gal4-RORA LBD luciferase reporter, luminescence; percent increase over mock-subtracted basal signal; 65,000 compounds, 1.5% hits;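 active = activation above the mean of all tested compounds plus 3 SD, cut at about 49% in these data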
M1 antag = blocks the rat M1 muscarinic receptor response to acetylcholine | P08482 | CHO-M1 cells, Fluo-4 calcium, ACh EC80 antagonist mode; stronger effect = lower value | B-score at 10 µM | 64,000 compounds, 3.4% hits;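 active = calcium fluorescence response, raw or row-and-column corrected B-score, differing from the plate sample mean either way at a set confidence level, mostly lower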
SF1 activator = activates the human nuclear receptor SF-1; Q13285; CHO-K1 Gal4-SF-1 LBD luciferase reporter; % increase over DMSO SF-1-specific signal; 65,000 compounds, 1.9% hits; AID 522; activation, % at 10 µM;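 active = activation above the mean activation of all tested compounds plus 3 SD, cut at about 50% in these data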
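Assay system: CHO-K1 cells co-transfected with Gal4 DBD–human SF-1 LBD, 5xGal4 luciferase reporter / Input: 4,000 cells per well / Incubation: 20 h compound exposure at 37 °C after 1 h cell settling / Detection: SteadyLite luciferase luminescence / Control set: DMSO negative control and −SF1 background wells / Replication: one test per compound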
M1 antag confirm = confirmation of rat M1 muscarinic receptor antagonists; shares compounds with M1 antag; CHO-M1 cells, Fluo-4 calcium, ACh EC80 antagonism; stronger effect = lower value; calcium response (max-min fluorescence) at 10 µM; 1,700 compounds, 43% hits;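 active = calcium response below the same-plate mean of wells given acetylcholine alone at its 80%-effect dose, minus 3 SD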
mGluR4 antag = selectivity test for M1 antagonists: human mGluR4 receptor; shares compounds with M1 antag; CHO-mGluR4 calcium flux, Fluo-4 fluorescence, glutamate EC80; stronger effect = lower value; fluorescence response (max-min) at 10 µM; 1,700 compounds, 0.9% hits; AID 678;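 active = fluorescence response below the plate's average for near-maximal glutamate wells, less 3 SD of those wells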;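 also: raw unnormalized fluorescence span taken in the window right after glutamate addition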
Hits are given with their value.

O=C(OCCN1CCCCC1)c1cc2ccccc2o1 was read as M1 ag inactive, RORA act inactive, M1 antag -2.44, SF1 activator inactive, M1 antag confirm inactive and mGluR4 antag inactive.
`O=C(NCCCN1CCc2ccccc2C1)C1CCN(c2nnc(-n3cccc3)s2)CC1` gave M1 ag inactive, S1P1 ag-PAM inactive, S1P3 ag inactive, RORA act inactive, M1 antag -2.9, SF1 activator inactive, M1 antag confirm 337 and mGluR4 antag inactive.
`COc1ccc(OC)c(S(=O)(=O)N2CCN(C34CC5CC(CC(C5)C3)C4)CC2)c1` gave M1 ag inactive, S1P1 ag-PAM inactive, S1P3 ag inactive, RORA act inactive, M1 antag -4.6, SF1 activator inactive, M1 antag confirm 477 and mGluR4 antag inactive.
Screening Cc1noc(/C=C/c2ccco2)c1S(=O)(=O)N1CCC(C(=O)N2CCc3ccccc3C2)CC1 returned M1 ag inactive, S1P1 ag-PAM inactive, S1P3 ag inactive, RORA act inactive, M1 antag inactive and SF1 activator inactive.
CCCc1cc(=O)[nH]c(SCC(=O)c2cc(C)n(CCOC)c2C)n1 was read as M1 ag inactive, S1P1 ag-PAM inactive, S1P3 ag inactive, RORA act inactive, M1 antag -3.6, SF1 activator inactive, M1 antag confirm inactive and mGluR4 antag inactive.
Screening COc1ccc2oc(=O)c(C(=O)N3CCN(C45CC6CC(CC(C6)C4)C5)CC3)cc2c1 returned M1 ag inactive, S1P1 ag-PAM inactive, S1P3 ag inactive, RORA act inactive, M1 antag -3, SF1 activator inactive, M1 antag confirm inactive and mGluR4 antag inactive.
Cc1ccc2c(c1)NC(=O)C(CC(=O)NCCCN1CCCCC1C)O2 (stereo not given) was read as M1 ag inactive, S1P1 ag-PAM inactive, S1P3 ag inactive, RORA act inactive, M1 antag inactive and SF1 activator inactive.
For O/N=C/c1ccc(OCC(O)COc2ccc(/C=N/O)cc2)cc1 the results were M1 ag inactive, S1P1 ag-PAM inactive, S1P3 ag inactive, RORA act inactive, M1 antag inactive and SF1 activator inactive.
`C=CCc1ccccc1OCCCCN1CCCC1` gave M1 ag inactive, S1P1 ag-PAM inactive, S1P3 ag inactive, RORA act inactive, M1 antag -3.4, SF1 activator inactive, M1 antag confirm 367 and mGluR4 antag inactive.
O=C(NCc1ccc(F)cc1)c1cc(-c2ccco2)on1 was read as M1 ag inactive, S1P1 ag-PAM inactive, S1P3 ag inactive, RORA act inactive, M1 antag -3.9, SF1 activator inactive, M1 antag confirm inactive and mGluR4 antag inactive.
`COc1ccc(CCNC(=O)CSC2=Nc3ccccc3C3=NC(C(C)C)C(=O)N23)cc1OC` (stereo not given) gave M1 ag inactive, S1P1 ag-PAM inactive, S1P3 ag inactive, RORA act inactive, M1 antag -3.5, SF1 activator inactive, M1 antag confirm inactive and mGluR4 antag inactive.
`O=C(CSc1nnc(-c2ccco2)n1Cc1ccccc1)c1ccccc1` gave M1 ag inactive, S1P1 ag-PAM inactive, S1P3 ag inactive, RORA act 49, M1 antag -2, SF1 activator 51, M1 antag confirm inactive and mGluR4 antag inactive.
CCS(=O)(=O)Nc1ccc2c(c1)N(C(C)=O)c1ccccc1CC2 was read as M1 ag inactive, S1P1 ag-PAM inactive, S1P3 ag inactive, RORA act inactive, M1 antag inactive and SF1 activator inactive.
Screening COc1ccc(CN2CCCC2C(=O)Nc2ccc(OC)c(OC)c2)cc1OC (stereo not given) returned M1 ag inactive, S1P1 ag-PAM inactive, S1P3 ag inactive, RORA act inactive, M1 antag inactive and SF1 activator inactive.
`COCCOC(=O)C1=C(C)NC2=C(C(=O)CCC2)C1c1ccc(N(C)C)cc1` (stereo not given) gave M1 ag inactive, S1P1 ag-PAM inactive, S1P3 ag inactive, RORA act inactive, M1 antag inactive and SF1 activator inactive.
Screening CCCNc1nc2c(c(=O)n(C)c(=O)n2C)n1CCc1ccccc1 returned M1 ag inactive, S1P1 ag-PAM inactive, S1P3 ag inactive, RORA act inactive, M1 antag inactive and SF1 activator inactive.
`CN1C(=O)C2(N=c3ccccc3=N2)c2ccccc21` gave M1 ag inactive, S1P1 ag-PAM inactive, S1P3 ag inactive, RORA act inactive, M1 antag inactive and SF1 activator inactive.
For CCOC(=O)c1ccccc1NC(=O)c1ccc2c(=O)n3c(nc2c1)CCCCC3 the results were M1 ag inactive, S1P1 ag-PAM inactive, S1P3 ag inactive, RORA act inactive, M1 antag inactive and SF1 activator inactive.
For O=C1CC(Cc2ccccc2)C(=O)N1CCc1ccc2c(c1)OCO2 (stereo not given) the results were M1 ag inactive, S1P1 ag-PAM inactive, S1P3 ag inactive, RORA act inactive, M1 antag inactive and SF1 activator inactive.
COC(=O)c1ccc(CSc2nnc3c(Cl)cc(Cl)cn23)o1 was read as M1 ag inactive, S1P1 ag-PAM inactive, S1P3 ag inactive, RORA act inactive, M1 antag inactive and SF1 activator inactive.
For CC(=O)Oc1ccc2oc(=O)c3c(c2c1)CCCN3C(=O)CN1CCN(c2ncccn2)CC1 the results were M1 ag inactive, S1P1 ag-PAM inactive, S1P3 ag inactive, RORA act inactive, M1 antag inactive and SF1 activator inactive.
Cn1c(=O)c2c(nc(CN3CCC(C(N)=O)CC3)n2Cc2c(Cl)cccc2Cl)n(C)c1=O was read as M1 ag inactive, S1P1 ag-PAM inactive, S1P3 ag inactive, RORA act inactive, M1 antag -4.1, SF1 activator inactive, M1 antag confirm inactive and mGluR4 antag inactive.
CSC1=Nc2sc3c(c2C2=NCCN12)CC(C)(C)OC3 was read as M1 ag inactive, S1P1 ag-PAM inactive, S1P3 ag inactive, RORA act inactive, M1 antag -4.6, SF1 activator inactive, M1 antag confirm inactive and mGluR4 antag inactive.
